ChEMBL document CHEMBL1932971, “Synthesis of uriedo and thiouriedo derivatives of peptide conjugated heterocycles - A new class of promising antimicrobials” (2012)
Numbered stars: 1 amine (or outer) side, 2 acyl side, 3 side chain; on linkers, the order of the positions; unused ones are H or OH. Peptide text beside a SMILES is read from it. * marks the point of attachment. Piperazinyl(4-(2,3-Cl2Ph)) = Clc1cccc(N2CCN(*)CC2)c1Cl; Thiocarbamoyl(4-MeOPh) = COc1ccc(NC(=S)*)cc1; NH(4-MeO-phenyl) = COc1ccc(N*)cc1; NH(4-Cl-phenyl) = Clc1ccc(N*)cc1; X1 = Fc1ccc2c(C3CCN(*)CC3)noc2c1; CO = O=C([*:1])[*:2]

Key:
Format in all cases: functional
Settings in all cases: read-out: DIZ
Aspergillus niger = test: Antifungal activity against Aspergillus niger at 30 ug/ml after 72 hrs by agar well diffusion method
Procedure, shortened: (§1)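 Fungal well diffusion. Inocula were subcultured in nutrient broth for one day, then spread on solidified medium. Compounds were made as a 1 mg/mL DMSO stock and diluted to 30 µg/mL final. Each 6 mm well got 0.1 mL. Controls were bavistin (reference) and DMSO (negative). Plates stood for 3 days at room temperature. Inhibition zone was measured in mm as the mean of three determinations.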

Aspergillus flavus = test: Antifungal activity against Aspergillus flavus at 30 ug/ml after 72 hrs by agar well diffusion method; procedure, shortened: as §1
Klebsiella pneumoniae = test: Antibacterial activity against Klebsiella pneumoniae at 30 ug/ml after 24 hrs by agar well diffusion method
Procedure, shortened: (§2)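 Agar well diffusion. Inocula were grown in nutrient broth at 37 °C for 24 h, then subcultured in nutrient broth at room temperature. Compounds were made as a 1 mg/mL DMSO stock and diluted to 30 µg/mL final. Nutrient agar plates were spread-inoculated and 6 mm wells each got 0.1 mL. Controls were amoxicillin (reference) and DMSO (negative). Incubation was 24 h at 37 °C. Inhibition zone was measured in mm as the mean of three determinations.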

Staphylococcus aureus = test: Antibacterial activity against coagulase-positive Staphylococcus aureus at 30 ug/ml after 24 hrs by agar well diffusion method; procedure, shortened: as §2
Fusarium oxysporum = test: Antifungal activity against Fusarium oxysporum at 30 ug/ml after 72 hrs by agar well diffusion method; procedure, shortened: as §1
Escherichia coli = test: Antibacterial activity against Escherichia coli at 30 ug/ml after 24 hrs by agar well diffusion method; procedure, shortened: as §2
Xanthomonas oryzae = test: Antibacterial activity against Xanthomonas oryzae at 30 ug/ml after 24 hrs by agar well diffusion method

Row | SMILES | zone of inhibition at 30 µg/mL (Aspergillus niger) | zone of inhibition at 30 µg/mL (Aspergillus flavus) | zone of inhibition at 30 µg/mL (Klebsiella pneumoniae) | zone of inhibition at 30 µg/mL (Staphylococcus aureus) | zone of inhibition at 30 µg/mL (Fusarium oxysporum) | zone of inhibition at 30 µg/mL (Escherichia coli) | zone of inhibition at 30 µg/mL (Xanthomonas oryzae)
1 | O=C(Nc1ccccc1F)N[C@@H](Cc1c[nH]c2ccccc12)C(=O)N1CCC(c2noc3cc(F)ccc23)CC1 | 12 mm | 9 mm | 8 mm | 8 mm | 8 mm | 11 mm | 11 mm
2 | O=C([C@H](Cc1c[nH]c2ccccc12)NC(=S)Nc1ccccc1F)N1CCC(c2noc3cc(F)ccc23)CC1 | 13 mm | 10 mm | 9 mm | 9 mm | 7 mm | 13 mm | 12 mm
3 | O=C(Nc1ccccc1F)N[C@@H](Cc1c[nH]c2ccccc12)C(=O)N1CCN(c2cccc(Cl)c2Cl)CC1 | 10 mm | 11 mm | 10 mm | 11 mm | 7 mm | 9 mm | 9 mm
4 | O=C([C@H](Cc1c[nH]c2ccccc12)NC(=S)Nc1ccccc1F)N1CCN(c2cccc(Cl)c2Cl)CC1 | 11 mm | 12 mm | 11 mm | 12 mm | 6 mm | 10 mm | 10 mm
5 | O=C(CNC(=O)Nc1ccc(Cl)cc1)NCC(=O)N[C@@H](Cc1ccccc1)C(=O)N1CCC[C@H]1C(=O)N1CCC(c2noc3cc(F)ccc23)CC1 ({NH(4-Cl-phenyl)-CO}-GGFP-X1) | 31 mm | 26 mm | 23 mm | 21 mm | 28 mm | 28 mm | 25 mm
6 | O=C(CNC(=O)Nc1ccc(Cl)cc1)NCC(=O)N[C@@H](Cc1ccccc1)C(=O)N1CCC[C@H]1C(=O)N1CCN(c2cccc(Cl)c2Cl)CC1 ({NH(4-Cl-phenyl)-CO}-GGFP-{Piperazinyl(4-(2,3-Cl2Ph))}) | 30 mm | 25 mm | 22 mm | 20 mm | 27 mm | 27 mm | 24 mm
7 | CC[C@H](C)[C@H](NC(=O)CNC(=O)CNC(=O)Nc1ccc(Cl)cc1)C(=O)N1CCC[C@H]1C(=O)N1CCC(c2noc3cc(F)ccc23)CC1 ({NH(4-Cl-phenyl)-CO}-GGIP-X1) | 27 mm | 24 mm | 18 mm | 19 mm | 26 mm | 26 mm | 22 mm
8 | COc1ccc(NC(=O)NCC(=O)N[C@@H](Cc2ccccc2)C(=O)NCC(=O)N[C@@H](Cc2ccccc2)C(=O)N2CCC[C@H]2C(=O)N2CCC(c3noc4cc(F)ccc34)CC2)cc1 ({NH(4-MeO-phenyl)-CO}-GFGFP-X1) | 35 mm | 29 mm | 30 mm | 28 mm | 32 mm | 30 mm | 30 mm
9 | COc1ccc(NC(=O)NCC(=O)NCC(=O)N[C@@H](Cc2ccccc2)C(=O)N2CCC[C@H]2C(=O)N2CCC(c3noc4cc(F)ccc34)CC2)cc1 ({NH(4-MeO-phenyl)-CO}-GGFP-X1) | 27 mm | 20 mm | 19 mm | 17 mm | 23 mm | 26 mm | 24 mm
10 | COc1ccc(NC(=O)NCC(=O)NCC(=O)N[C@@H](Cc2ccccc2)C(=O)N2CCC[C@H]2C(=O)N2CCN(c3cccc(Cl)c3Cl)CC2)cc1 ({NH(4-MeO-phenyl)-CO}-GGFP-{Piperazinyl(4-(2,3-Cl2Ph))}) | 26 mm | 19 mm | 18 mm | 16 mm | 22 mm | 25 mm | 23 mm
11 | CC[C@H](C)[C@H](NC(=O)CNC(=O)CNC(=O)Nc1ccc(OC)cc1)C(=O)N1CCC[C@H]1C(=O)N1CCC(c2noc3cc(F)ccc23)CC1 ({NH(4-MeO-phenyl)-CO}-GGIP-X1) | 23 mm | 19 mm | 16 mm | 14 mm | 21 mm | 22 mm | 17 mm
12 | COc1ccc(NC(=O)NCC(=O)N[C@H](C(=O)NCC(=O)N[C@H](C(=O)N2CCC[C@H]2C(=O)N2CCC(c3noc4cc(F)ccc34)CC2)C(C)C)C(C)C)cc1 ({NH(4-MeO-phenyl)-CO}-GVGVP-X1) | 30 mm | 27 mm | 27 mm | 23 mm | 27 mm | 26 mm | 33 mm
13 | COc1ccc(NC(=S)NCC(=O)N[C@@H](Cc2ccccc2)C(=O)NCC(=O)N[C@@H](Cc2ccccc2)C(=O)N2CCC[C@H]2C(=O)N2CCC(c3noc4cc(F)ccc34)CC2)cc1 ({Thiocarbamoyl(4-MeOPh)}-GFGFP-X1) | 36 mm | 30 mm | 31 mm | 29 mm | 33 mm | 31 mm | 31 mm
14 | COc1ccc(NC(=S)NCC(=O)N[C@@H](Cc2ccccc2)C(=O)NCC(=O)N[C@@H](Cc2ccccc2)C(=O)N2CCC[C@H]2C(=O)N2CCN(c3cccc(Cl)c3Cl)CC2)cc1 ({Thiocarbamoyl(4-MeOPh)}-GFGFP-{Piperazinyl(4-(2,3-Cl2Ph))}) | 32 mm | 28 mm | 29 mm | 26 mm | 29 mm | 29 mm | 28 mm
15 | COc1ccc(NC(=S)NCC(=O)NCC(=O)N[C@@H](Cc2ccccc2)C(=O)N2CCC[C@H]2C(=O)N2CCC(c3noc4cc(F)ccc34)CC2)cc1 ({Thiocarbamoyl(4-MeOPh)}-GGFP-X1) | 28 mm | 23 mm | 21 mm | 19 mm | 25 mm | 24 mm | 22 mm
16 | COc1ccc(NC(=S)NCC(=O)NCC(=O)N[C@@H](Cc2ccccc2)C(=O)N2CCC[C@H]2C(=O)N2CCN(c3cccc(Cl)c3Cl)CC2)cc1 ({Thiocarbamoyl(4-MeOPh)}-GGFP-{Piperazinyl(4-(2,3-Cl2Ph))}) | 29 mm | 22 mm | 20 mm | 18 mm | 24 mm | 23 mm | 21 mm
